From ChEMBL document CHEMBL4346679, “N, N', N″-trisubstituted guanidines: Synthesis, characterization and evaluation of their leishmanicidal activity” (Eur J Med Chem, 2019)
Calls of active or inactive are those of the source. The calls are words filed in the database; no cut-off is given here.

What was measured:
[1] = Safety index, ratio of CC50 for mouse peritoneal macrophage to IC50 for promastigote stage of Leishmania amazonensis MPRO/BR/1972/M1841-LV-79; assay type: toxicity; conditions: read-out: Ratio CC50/IC50
Leishmania amazonensis [2] = assay: Antileishmanial activity against Leishmania amazonensis MPRO/BR/1972/M1841-LV-79 amastigotes infected in mouse peritoneal macrophages assessed as parasite growth inhibition after 24 hrs by Giemsa staining-based microscopic method; assay type: functional, organism-based; conditions: MPRO/BR/1972/M1841-LV-79, 24 h
How it was run: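 Peritoneal macrophages (3 × 10^5/well on coverslips, RPMI 1640 + 10% FBS) adhered 4 h at 37 °C, 5% CO2, then infected with stationary-phase promastigotes at 5:1 for 4 h. After washing, cells were cultured 18 h, then treated 24 h with compounds or reference drugs. Cells were methanol-fixed and Giemsa-stained. Infection index = % infected macrophages × mean amastigotes per infected cell. IC50 was fitted by regression.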

[3] = Cytotoxicity against mouse peritoneal macrophages assessed as decrease in cell viability after 24 hrs by MTT assay; assay type: cell-based, Peritoneal macrophage
How it was run: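 Peritoneal macrophages (1 × 10^5/well) in RPMI 1640 with 10% FBS, 25 mM HEPES and 2 mM L-glutamine were pre-incubated 4 h. They were then exposed to compounds for 24 h at 37 °C, 5% CO2. Viability was read by MTT; CC50 determined.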

Leishmania amazonensis [4] = assay: Antileishmanial activity against promastigote stage of Leishmania amazonensis MPRO/BR/1972/M1841-LV-79 assessed as parasite growth inhibition after 72 hrs by MTT assay; assay type: functional, organism-based; conditions: MPRO/BR/1972/M1841-LV-79, 72 h
How it was run: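 Promastigotes at 1 × 10^7/mL in LIT + 10% FBS were exposed 72 h at 28 °C to ten concentrations, 0.5–100 µM (final DMSO 0.1%). Viability was read by MTT, with formazan dissolved in SDS-HCl and absorbance at 570 nm. Run in triplicate; IC50 from nonlinear regression.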

[5] = Safety index, ratio of CC50 for mouse peritoneal macrophages to IC50 for Leishmania amazonensis MPRO/BR/1972/M1841-LV-79 amastigotes infected in mouse peritoneal macrophages; assay type: toxicity; conditions: read-out: Ratio CC50/IC50
Leishmania amazonensis [6] = assay: Antileishmanial activity against Leishmania amazonensis MPRO/BR/1972/M1841-LV-79 amastigotes infected in mouse peritoneal macrophages assessed as reduction in number of intracellular amastigotes at 25 uM after 72 hrs by Giemsa staining-based microscopic method relative to control; assay type: functional; set-up: scale not given: the % may be the effect or the level left
How it was run: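 Infected peritoneal macrophages were treated with 25 µM of each compound, pentamidine or AmpB for 72 h. The infection index (% infected macrophages × amastigotes per infected macrophage) was compared with untreated infected cells. Data are given as mean ± SD.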

Mus musculus [7] = assay: Mutagenic index, ratio of test compound effect to hydroxyethylcellulose effect for Swiss albino mouse assessed as frequency of micronucleated reticulocytes per 2000 cells at 50 mg/kg administered via gavage; assay type: organism-based; conditions: in vivo, po
How it was run: (§1)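 Male Swiss albino mice (5 per group) received 25, 50 or 100 mg/kg by gavage. The negative control got 0.3 mL of 0.5% hydroxyethylcellulose; the positive control got cyclophosphamide 50 mg/kg ip. Micronucleated reticulocytes were counted per 2000 cells on acridine orange-stained slides. MI = treated MNRET ÷ negative-control MNRET.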

Mus musculus [8] = assay: Mutagenic index, ratio of test compound effect to hydroxyethylcellulose effect for Swiss albino mouse assessed as frequency of micronucleated reticulocytes per 2000 cells at 100 mg/kg administered via gavage; assay type: organism-based; conditions: in vivo, po; how it was run: as §1
Leishmania amazonensis [9] = assay: Antileishmanial activity against promastigote stage of Leishmania amazonensis MPRO/BR/1972/M1841-LV-79 infected in Balb/c mouse assessed as reduction in volume of foot lesions at 0.13 to 0.25 mg/kg, ip administered once daily for 15 days measured every 5 days during compound dosing by caliper method; assay type: functional, organism-based
How it was run: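 Infected BALB/c mice (5 per group) were dosed daily ip for 15 days, starting six weeks after footpad inoculation: 0.13 or 0.25 mg/kg/day, AmpB 2 mg/kg/day, or PBS. Foot lesion thickness was measured with a dial caliper every 5 days.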

[10] = Renal toxicity in Balb/c mouse infected with promastigote stage of Leishmania amazonensis MPRO/BR/1972/M1841-LV-79 assessed as change in plasma urea level at 0.13 to 0.25 mg/kg, ip administered once daily for 15 days measured post-last dose; assay type: organism-based; conditions: in vivo, 360 h
How it was run: (§2)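 Female BALB/c mice (4 weeks old, 5 per group) were infected in the left hind footpad with 1 × 10^7 parasites/mL of infective promastigotes. After six weeks they received daily ip doses for 15 days: 0.13 or 0.25 mg/kg/day (from DMSO stock in PBS, 0.1% DMSO), AmpB 2 mg/kg/day in sterile water, or PBS. Controls were untreated infected and uninfected mice. At end of treatment, plasma bilirubin, AST, ALT, ALP, urea and creatinine were measured with commercial kits.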

Leishmania amazonensis [11] = assay: Antileishmanial activity against promastigote stage of Leishmania amazonensis MPRO/BR/1972/M1841-LV-79 infected in Balb/c mouse assessed as decrease in plasma alkaline phosphatase level at 0.13 to 0.25 mg/kg, ip administered once daily for 15 days measured post-last dose; assay type: functional, organism-based; how it was run: as §2
Leishmania amazonensis [12] = assay: Antileishmanial activity against promastigote stage of Leishmania amazonensis MPRO/BR/1972/M1841-LV-79 infected in Balb/c mouse assessed as decrease in plasma aspartate aminotransferase level at 0.13 to 0.25 mg/kg, ip administered once daily for 15 days measured post-last dose; assay type: functional, organism-based; how it was run: as §2
[13] = Mutagenicity in Swiss albino mouse assessed as frequency of micronucleated reticulocytes per 2000 cells at 100 mg/kg administered via gavage by acridine orange staining-based micronucleus test; assay type: toxicity, organism-based; conditions: in vivo, po
How it was run: (§3)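 Male Swiss albino mice (30 ± 4 g, 5 per group) were dosed by gavage at 25, 50 or 100 mg/kg. Controls: 0.5% hydroxyethylcellulose (negative) and ip cyclophosphamide 50 mg/kg (positive). Peripheral blood was placed on acridine orange (1 mg/mL) pre-stained slides heated at 70 °C. Fluorescence microscopy used 488 nm light; micronucleated cells were counted among 2000 reticulocytes per animal.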

[14] = Mutagenicity in Swiss albino mouse assessed as frequency of micronucleated reticulocytes per 2000 cells at 50 mg/kg administered via gavage by acridine orange staining-based micronucleus test; assay type: toxicity, organism-based; conditions: in vivo, po; how it was run: as §3
[15] = Renal toxicity in Balb/c mouse infected with promastigote stage of Leishmania amazonensis MPRO/BR/1972/M1841-LV-79 assessed as change in plasma creatinine level at 0.13 to 0.25 mg/kg, ip administered once daily for 15 days measured post-last dose; assay type: organism-based; conditions: in vivo, 360 h; how it was run: as §2
Mus musculus [16] = assay: Mutagenic index, ratio of test compound effect to hydroxyethylcellulose effect for Swiss albino mouse assessed as frequency of micronucleated reticulocytes per 2000 cells at 25 mg/kg administered via gavage; assay type: organism-based; conditions: in vivo, po; how it was run: as §1
[17] = Mutagenicity in Swiss albino mouse assessed as frequency of micronucleated reticulocytes per 2000 cells at 25 mg/kg administered via gavage by acridine orange staining-based micronucleus test; assay type: toxicity, organism-based; conditions: in vivo, po; how it was run: as §3
[18] = Toxicity in Balb/c mouse infected with promastigote stage of Leishmania amazonensis MPRO/BR/1972/M1841-LV-79 assessed as change in body weight at 0.13 to 0.25 mg/kg, ip administered once daily for 15 days measured during compound dosing; assay type: organism-based; conditions: in vivo, 360 h
Leishmania amazonensis [19] = assay: Antileishmanial activity against promastigote stage of Leishmania amazonensis MPRO/BR/1972/M1841-LV-79 infected in Balb/c mouse assessed as reduction in parasitic load at 0.25 mg/kg, ip administered once daily for 15 days by limiting dilution method relative to control; assay type: functional; set-up: scale not given: the % may be the effect or the level left
How it was run: (§4)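 Footpad-infected female BALB/c mice (1 × 10^7 parasites/mL promastigotes; 5 per group) were treated from six weeks post-infection. Dosing was daily ip for 15 days: 0.13 or 0.25 mg/kg/day (PBS, 0.1% DMSO), AmpB 2 mg/kg/day, or PBS vehicle. Skin-lesion parasite burden was quantified after treatment by limiting dilution and compared with untreated infected mice. Data are mean ± SD.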

Leishmania amazonensis [20] = assay: Antileishmanial activity against promastigote stage of Leishmania amazonensis MPRO/BR/1972/M1841-LV-79 infected in Balb/c mouse assessed as decrease in plasma alanine aminotransferase level at 0.13 to 0.25 mg/kg, ip administered once daily for 15 days measured post-last dose; assay type: functional, organism-based; how it was run: as §2
Leishmania amazonensis [21] = assay: Antileishmanial activity against promastigote stage of Leishmania amazonensis MPRO/BR/1972/M1841-LV-79 infected in Balb/c mouse assessed as reduction in parasitic load at 0.13 mg/kg, ip administered once daily for 15 days by limiting dilution method relative to control; assay type: functional; set-up: scale not given: the % may be the effect or the level left; how it was run: as §4
Leishmania amazonensis [22] = assay: Antileishmanial activity against promastigote stage of Leishmania amazonensis MPRO/BR/1972/M1841-LV-79 infected in Balb/c mouse assessed as increase in plasma bilirubin level at 0.13 to 0.25 mg/kg, ip administered once daily for 15 days measured during compound dosing; assay type: functional, organism-based

SMILES	selectivity ratio [1]	IC50 (Leishmania amazonensis [2]) [µM]	CC50 at 24 h [3] [µM]	IC50 (Leishmania amazonensis [4]) [µM]	selectivity ratio [5]	Activity (Leishmania amazonensis [6]) [%]	also measured
O=C(/N=C(/NCc1ccccc1)Nc1ccc([N+](=O)[O-])cc1)c1ccccc1	69.7	22.1	802	11.5	36.4		
Cc1ccc(N/C(=N\C(=O)c2ccccc2)NCc2ccccc2)cc1	41.9	24.2	876	20.9	36.2		
O=C(/N=C(/NCc1ccccc1)Nc1ccc(Cl)cc1)c1ccccc1	42	41.2	827	19.7	20.1	19	
COc1ccc(N/C(=N\C(=O)c2ccccc2)NCc2ccccc2)cc1	32.9	21.1	837	25.4	39.6		
O=C(/N=C(/NCc1ccccc1)Nc1ccc(F)cc1)c1ccccc1	39.5	19	866	21.9	45.5	70	
O=C(/N=C(/NCc1ccccc1)Nc1ccc(Br)cc1)c1ccccc1	37.7	5.6	738	19.6	132	86	Ratio (Mus musculus [7]): 1.6; Ratio (Mus musculus [8]): 1.2; Activity (Leishmania amazonensis [9]): Active; Activity [10]: Non-Toxic; Activity (Leishmania amazonensis [11]): Active; Activity (Leishmania amazonensis [12]): inactive; Activity [13]: 6; Activity [14]: 8; Activity [15]: Non-Toxic; Ratio (Mus musculus [16]): 1.4; Activity [17]: 7; Activity [18]: Non-Toxic; Activity (Leishmania amazonensis [19]): 60%; Activity (Leishmania amazonensis [20]): Active; Activity (Leishmania amazonensis [21]): 46%; Activity (Leishmania amazonensis [22]): Active
O=C(/N=C(/NCc1ccccc1)Nc1ccccc1)c1ccccc1	1.6		35.9	22.6			
CC(C)(C)c1ccc(N/C(=N\C(=O)c2ccccc2)NCc2ccccc2)cc1	43.2	17.2	1120	25.9	65		
N=C(N)c1ccc(OCCCCCOc2ccc(C(=N)N)cc2)cc1 [PENTAMIDINE]	4.7	5.07	35.7	7.6	7	81	
O=C(/N=C(/NCc1ccccc1)Nc1ccc(C(F)(F)F)cc1)c1ccccc1	2.7	21.4	18.6	6.8	0.8		
O=C(/N=C(/NCc1ccccc1)Nc1ccc(I)cc1)c1ccccc1	38.9	7.1	619	15.9	87.1	78	Ratio (Mus musculus [7]): 1; Ratio (Mus musculus [8]): 1.2; Activity [13]: 6; Activity [14]: 5; Ratio (Mus musculus [16]): 0.6; Activity [17]: 3
